Where “and” joins values, the source holds several entries; their conditions need not be identical. Equal values may be shown once.
What was measured:
Canis familiaris [1] = test: The change in stroke volume was determined after 10 min of 3.0 ug/kg administration in the dog heart-lung preparation; format: functional, Canis lupus familiaris
Method in brief: (§1)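 Dog heart-lung preparation from mongrel dogs of either sex, 11–19 kg, anesthetized with sodium pentobarbital 35 mg/kg iv. Strain gauge arch on the right ventricle; left atrial pressure by atrial cannula transducer; aortic flow by extracorporeal flow meter. Drug was added to the blood reservoir and measured at 10 min, n = 5–8. Change vs control by paired t test.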

Canis familiaris [2] = test: (§2) The change in cardiac output was determined after 10 min of 3.0 ug/kg administration in the dog heart-lung preparation; format: functional, Canis lupus familiaris; method in brief: as §1
Canis familiaris [3] = test: The change in cardiac contractile force after 10 min of 3.0 ug/kg administration in the dog heart-lung preparation; format: functional, Canis lupus familiaris; method in brief: as §1
Canis familiaris [4] = test: The change in heart rate was determined after 10 min of 3.0 ug/kg administration in the dog heart-lung preparation; format: functional, Canis lupus familiaris; method in brief: as §1
Canis familiaris [5] = test: The change in mean arterial blood pressure was determined after 1 mg/kg iv administration with 0.5 mg/kg, iv propranolol; format: functional, Canis lupus familiaris
Method in brief: (§3)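 Anesthetized dogs, N = 6 per group, given test agent 1 mg/kg iv or isoproterenol 0.1 μg/kg iv, with or without propranolol 0.5 mg/kg iv pretreatment. Percent change from control was recorded for contractile force (strain gauge arch) and for mean arterial BP. Values are means ± SE, compared by Student's t test.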

Canis familiaris [6] = test: The change in stroke volume was determined after 10 min of 1.0 ug/kg administration in the dog heart-lung preparation; format: functional, Canis lupus familiaris; method in brief: as §1
Canis familiaris [7] = test: The stroke volume was determined after 1.0 mg/kg administration with 20 mg/kg pentobarbital in the dog heart-lung preparation; format: functional, Canis lupus familiaris
Method in brief: (§4)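 Heart-lung preparation from mongrel dogs anesthetized with pentobarbital 35 mg/kg iv. Failure was induced by adding pentobarbital 20 mg/kg to the blood reservoir, then test agent 1 mg/kg was added. Force, rate, output, stroke volume, left atrial pressure and stroke work were read 10 min later. Five preparations, means ± SE, analysis of variance.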

Canis familiaris [8] = test: The change in left atrial pressure was determined after 10 min of 0.3 ug/kg administration in the dog heart-lung preparation; format: functional, Canis lupus familiaris, Cardiac atrium; method in brief: as §1
Canis familiaris [9] = test: Stroke work was determined after 1.0 mg/kg administration with 20 mg/kg pentobarbital in the dog heart-lung preparation; format: functional, Canis lupus familiaris; method in brief: as §4
Canis familiaris [10] = test: Pharmacological activity for Contractile force, +30% in anesthetized dog was determined after intravenous administration; format: functional, Canis lupus familiaris
Method in brief: (§5)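 Anesthetized dogs; contractile force recorded by a left-ventricular Walton-Brodie strain gauge arch, heart rate from lead II EKG, plus blood pressure. Stabilized at least 30 min, then at least three iv doses given, one compound per animal, with return to basal between doses. Doses for +30% force, +15% rate and −20% BP were extrapolated from dose-response curves; geometric mean where repeated.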

Canis familiaris [11] = test: The change in left atrial pressure was determined after 10 min of 3.0 ug/kg administration in the dog heart-lung preparation; format: functional, Canis lupus familiaris, Cardiac atrium; method in brief: as §1
Canis familiaris [12] = test: as §2; format: functional, Canis lupus familiaris; method in brief: as §1; remark: listed apart in the source
Canis familiaris [13] = test: The change in cardiac contractile force after 1 mg/kg iv administration with 0.5 mg/kg, iv propranolol; format: functional, Canis lupus familiaris, Heart; method in brief: as §3
Canis familiaris [14] = test: The change in cardiac contractile force was determined after 10 min of 3.0 ug/kg administration in the dog heart-lung preparation; format: functional, Canis lupus familiaris; method in brief: as §1
Canis familiaris [15] = test: The change in left atrial pressure was determined after 10 min of 3.0 ug/kg administration in the dog heart-lung preparation.; format: functional, Canis lupus familiaris, Cardiac atrium; method in brief: as §1
Canis familiaris [16] = test: The left atrial pressure was determined after 1.0 mg/kg administration with 20 mg/kg pentobarbital in the dog heart-lung preparation; format: functional, Canis lupus familiaris, Cardiac atrium; method in brief: as §4
Canis familiaris [17] = test: The change in left atrial pressure after 10 min of 0.3 ug/kg administration in the dog heart-lung preparation; format: functional, Canis lupus familiaris, Cardiac atrium; method in brief: as §1
Canis familiaris [18] = test: The cardiac output was determined after 1.0 mg/kg administration with 20 mg/kg pentobarbital in the dog heart-lung preparation; format: functional, Canis lupus familiaris; method in brief: as §4
Canis familiaris [19] = test: The heart rate was determined after 1.0 mg/kg administration with 20 mg/kg pentobarbital in the dog heart-lung preparation; format: functional, Canis lupus familiaris; method in brief: as §4
Canis familiaris [20] = test: The change in heart rate was determined after 10 min of 0.3 ug/kg administration in the dog heart-lung preparation; format: functional, Canis lupus familiaris; method in brief: as §1
Canis familiaris [21] = test: Pharmacological activity for heart rate +15% in anesthetized dog was determined after intravenous administration; format: functional, Canis lupus familiaris; method in brief: as §5
Canis familiaris [22] = test: The change in stroke volume after 10 min of 3.0 ug/kg administration in the dog heart-lung preparation; format: functional, Canis lupus familiaris; method in brief: as §1
Canis familiaris [23] = test: The cardiac contractile force was determined after 1.0 mg/kg administration with 20 mg/kg pentobarbital in the dog heart-lung preparation; format: functional, Canis lupus familiaris; method in brief: as §4
Canis familiaris [24] = test: The change in stroke volume was determined after 10 min of 0.3 ug/kg administration in the dog heart-lung preparation; format: functional, Canis lupus familiaris; method in brief: as §1
Canis familiaris [25] = test: The change in stroke volume after 10 min of 1.0 ug/kg administration in the dog heart-lung preparation; format: functional, Canis lupus familiaris; method in brief: as §1
Canis familiaris [26] = test: The change in heart rate was determined after 10 min of 1.0 ug/kg administration in the dog heart-lung preparation; format: functional, Canis lupus familiaris; method in brief: as §1
Canis familiaris [27] = test: The change in cardiac contractile force after 1 mg/kg iv administration, activity is expressed as % change.; format: functional, Canis lupus familiaris, Heart; method in brief: as §3
Canis familiaris [28] = test: The change in cardiac contractile force was determined after 10 min of 1.0 ug/kg administration in the dog heart-lung preparation; format: functional, Canis lupus familiaris; method in brief: as §1
Canis familiaris [29] = test: The change in cardiac contractile force was determined after 10 min of 0.3 ug/kg administration in the dog heart-lung preparation; format: functional, Canis lupus familiaris; method in brief: as §1
Canis familiaris [30] = test: Pharmacological activity for Blood pressure, -20% in anesthetized dog was determined after intravenous administration; format: functional, Canis lupus familiaris; method in brief: as §5
Canis familiaris [31] = test: The change in mean arterial blood pressure was determined after 1 mg/kg iv administration; format: functional, Canis lupus familiaris; method in brief: as §3

`COc1ccc(C(=O)c2[nH]c(O)nc2C)cc1` was tested, and the Change (Canis familiaris [1]) was -1.2 mL, the Change (Canis familiaris [2]) was 46 mL/min and the Change (Canis familiaris [3]) was 179%. The Change (Canis familiaris [4]) was 41% and 28%, the Change (Canis familiaris [5]) was -33% and the Change (Canis familiaris [6]) was -1.1 mL. It also gave a Stroke volume (Canis familiaris [7]) of 7 mL, a Change (Canis familiaris [8]) of -49% and a Stroke work (Canis familiaris [9]) of 7.7 g. For the same compound, the Equieffective dose (Canis familiaris [10]) was 0.16 mg/kg, the Change (Canis familiaris [11]) was -43% and the Change (Canis familiaris [12]) was 4%. The Change (Canis familiaris [13]) was 144%, the Change (Canis familiaris [14]) was 129 g and the Change (Canis familiaris [15]) was -1.1 mmHg. It also gave a Left atrial pressure (Canis familiaris [16]) of 2.6 mmHg, a Change (Canis familiaris [17]) of -1.6 mmHg and a Cardiac output (Canis familiaris [18]) of 1053 mL/min. For the same compound, the Heart rate (Canis familiaris [19]) was 151 beats min-1, the Change (Canis familiaris [20]) was 22% and 14% and the Equieffective dose (Canis familiaris [21]) was 0.4 mg/kg. The Change (Canis familiaris [22]) was -18%, the Cardiac contractile force (Canis familiaris [23]) was 88 g and the Change (Canis familiaris [24]) was -0.7% and -10%. The Change (Canis familiaris [25]) was -16%, the Change (Canis familiaris [26]) was 35% and 23% and the Change (Canis familiaris [27]) was 127%. For the same compound, the Change (Canis familiaris [28]) was 96.7% and 121%, the Change (Canis familiaris [29]) was 62% and 88% and the Equieffective dose (Canis familiaris [30]) was 0.65 mg/kg. It also gave a Change (Canis familiaris [31]) of -27%.
